Compound activity (PubChem)
Sampled rows, rich in hits. Any-hit rate of the full collection: about 2.5%.
MC4R antag cAMP: antagonists of human melanocortin 4 receptor (MC4R); MC4R-expressing cells, MTII-stimulated cAMP, LANCE TR-FRET; inhibition, % at 6.5 µM; AID 540295; actives 0.48% (n = 360,000); P32245;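 active means inhibition above its plate's cutoff, the mean of tested wells on that plate plus 3 SD, cut at about 29% in these data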;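 further: 0% = Melanotan II alone and 100% = Melanotan II plus saturating MCL0020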
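Material: U2OS-MC4R stable cell line | Reagent: Melanotan II challenge after compound preincubation | Doses: One concentration, 6.5 µM nominal | Incubation: 30-min compound preincubation, 1-h Melanotan II challenge, 1-h detection, room temperature | Signal: TR-FRET cAMP assay | Replicates: One well per compound, no replicates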
NTR1 agonist: NTR1 (human) agonism | NTR1-U2OS beta-arrestin-GFP spot imaging, agonist mode | P30989 | actives 0.17% (n = 330,000) | activation, % at 20 µM;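 active means activation at or above 40% of the spot to cytoplasm intensity ratio, with at least 20 cells analyzed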;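 further: 0% = DMSO without peptide and 100% = 100 nM NTR1 peptide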
Bfl-1 A1 inh: inhibitors of the anti-apoptotic protein A1, read as caspase activation. MEF A1-2A-BIM cells, Caspase-Glo 3/7 luminescence, 3 h; percent of clofoctol response, vehicle zero. caspase activation, % (concentration not given with the values). actives 0.066% (n = 330,000);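 active means over half of replicate activation scores above 10%, or exactly half above 10 with the replicate mean above 10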
HGIII-sPLA2 inh: Blocks human group III sPLA2 activity | Q9NZ20 | QFRET BODIPY PC-A2 liposome hydrolysis, fluorescence | inhibition, % at 12.2 µM | actives 0.56% (n = 370,000) | AID 743126;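 active means inhibition above mean plus 3 SD of compounds lying within the high and low control bounds, cut at about 19% in these data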;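 further: 0% = median of test compound wells and 100% = no enzyme DMSO wells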
Target sequence (Q9NZ20 whole entry, looked up): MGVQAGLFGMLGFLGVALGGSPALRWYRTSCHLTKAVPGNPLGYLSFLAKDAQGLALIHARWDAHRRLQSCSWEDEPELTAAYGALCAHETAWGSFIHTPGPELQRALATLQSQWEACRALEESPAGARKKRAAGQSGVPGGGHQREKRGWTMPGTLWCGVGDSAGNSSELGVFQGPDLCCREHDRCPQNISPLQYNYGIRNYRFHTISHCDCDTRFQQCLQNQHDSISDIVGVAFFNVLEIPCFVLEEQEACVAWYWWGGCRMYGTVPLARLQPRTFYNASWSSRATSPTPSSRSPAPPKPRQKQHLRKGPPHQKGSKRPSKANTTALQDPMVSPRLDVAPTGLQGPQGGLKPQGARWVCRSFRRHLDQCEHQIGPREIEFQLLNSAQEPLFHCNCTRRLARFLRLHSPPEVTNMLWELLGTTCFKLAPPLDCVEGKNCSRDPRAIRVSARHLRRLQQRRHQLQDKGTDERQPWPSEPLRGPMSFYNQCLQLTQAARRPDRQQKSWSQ
MC4R ag barr: agonists of human melanocortin 4 receptor (MC4R) beta-arrestin | P32245 | U2OS MC4R beta-arrestin complementation, luminescence; percent of melanotan II response, DMSO zero | activation, % at 8.9 µM | actives 0.98% (n = 360,000);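 active means activation above a per-plate cutoff, the mean activation of sample wells on that plate plus 3 SD, cut at about 8% in these data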
Granule exo inh: lytic granule exocytosis inhibition; TALL-104 LAMP-1 surface exposure, flow cytometry; cells stimulated with thapsigargin and PMA; inhibition, % at 10 µM; actives 0.66% (n = 360,000); AID 651702;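 active means inhibition above about 55%, limit read from the data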
sPLA2 confirm: human GIII-sPLA2 inhibition, confirmation | AID 743280 | recombinant hGIII-sPLA2, BODIPY PC-A2 QFRET fluorescence | inhibition, % at 12.2 µM | actives 34% (n = 2,000) | shares compounds with HGIII-sPLA2 inh;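 active means mean inhibition across triplicates above the hit cutoff set in the earlier primary screen, cut at about 19% in these data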;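 further: 0% = enzyme with DMSO and 100% = DMSO wells lacking enzyme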
BODIPY interf: optically interferes with 535nm fluorescence in sPLA2 counter-screen | shares compounds with HGIII-sPLA2 inh | BODIPY FL product fluorescence interference, QFRET | inhibition, % at 12.2 µM | actives 8.5% (n = 2,000);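 active means average inhibition above the solvent-only control mean plus 3 SD, cut at about 6% in these data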;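 further: 0% = DMSO with substrate plus product and 100% = DMSO with substrate alone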
* = called active by the depositor; · = not tested or not shown.

SMILES	MC4R antag cAMP	NTR1 agonist	Bfl-1 A1 inh	HGIII-sPLA2 inh	MC4R ag barr	Granule exo inh	sPLA2 confirm	BODIPY interf
O=C(NC(=S)NCCN1CCOCC1)c1ccc(Cl)cc1Cl	1	-1	0	21*	-1	-3	12	-7
C[C@@H]1CN([C@H](C)CO)C(=O)c2cccc(NS(=O)(=O)c3ccccc3)c2O[C@H]1CN(C)C	4	1	1	4	0	5	·	·
Cc1cccc(-n2c(C)n[nH]c2=S)c1	6	-1	-1	12	-2	-1	·	·
Cc1cc(=O)[nH]c(SCC(=O)Nc2ccc(F)c(F)c2)n1	·	·	·	-3	·	·	·	·
COc1ccc(S[C@]2(C(=O)N3CCOCC3)CC(=O)N(c3ccc(C#N)cc3)[C@@H]2c2ccc(OC)cc2)cc1	·	·	·	-10	·	·	·	·
O=c1c2ccccc2[nH]c(=S)n1Cc1cccnc1	3	0	0	20*	-2	0	11	-5
COc1ccccc1CC(=O)Nc1cc2oc3ccccc3c2cc1OC	25	2	0	-4	5	-2	·	·
CCOC(=O)c1sc(NC(=O)c2ccc(OC)cc2)nc1C	11	1	1	2	-2	-2	·	·
CCc1ccc(NC(=O)NNC(=O)c2cc3ccccc3cc2O)cc1	3	0	1	27*	-1	-2	16	1
O=C(OC12CCCN(C1)/C(=C/c1ccc(Cl)cc1)C2)C1CCCCC1 (stereo unspecified)	·	·	·	9	·	·	·	·
COc1ccc(-n2c(C)cc(C)c(C(C)=O)c2=S)cc1	4	0	0	20*	-3	-1	4	-6
CCC(=O)Nc1ccc(C(=O)NCc2ccccn2)cc1	2	0	0	20*	0	-3	-1	-2
